{"data": "Measurements collected from several papers", "target": "Rho-associated protein kinase 2 (ROCK2, Homo sapiens, UniProt O75116)", "note": "Lines come from different studies, so protocols differ."}
{"SMILES": "Cn1cc(-c2cccc(N3CCc4c(sc5c4CC(C)(C)C5)C3=O)c2CO)cc(Nc2ccncn2)c1=O", "test": "enzyme activity, inhibitor", "setting": "1 µM", "quantity": "inhibition", "result": "1%"}
{"SMILES": "O=c1[nH]c2ccccc2n1C1CCN(Cc2ccc(-c3[nH]c4cc5ncnc5cc4nc3-c3ccccc3)cc2)CC1", "test": "cell-free assay", "setting": "0.5 µM", "quantity": "remaining signal", "result": "109%"}
{"SMILES": "Cn1cncc1[C@@](O)(COc1ccc(C#N)cc1-c1ccc(OC(F)(F)F)cc1)c1ccc(C#N)cc1", "test": "cell-free assay, competition with immobilised ligand", "setting": "1 µM", "quantity": "remaining binding", "result": "100%"}
{"SMILES": "C#Cc1n[nH]c2c(-c3cn(C(C)c4ccccn4)c(=O)[nH]c3=O)cc(F)cc12 (stereo not drawn)", "test": "enzyme activity, inhibitor", "setting": "1 µM", "quantity": "inhibition", "result": "4.2%"}
{"SMILES": "CC(C)(C)c1cc(C=C(C#N)C#N)cc(Br)c1O", "test": "enzyme activity, inhibitor", "setting": "0.5 µM", "quantity": "remaining activity", "result": "95.6%"}
{"SMILES": "C#Cc1n[nH]c2c(-c3cn([C@@H](C)c4ccccc4)c(=O)[nH]c3=O)cc(F)cc12", "test": "enzyme activity, inhibitor", "setting": "0.1 µM", "quantity": "inhibition", "result": "3%"}
{"SMILES": "Nc1ncc(-c2nc(N3CCOCC3)nc(N3CCOCC3)n2)c(C(F)F)n1", "test": "binding, competition with immobilised ligand", "setting": "10 µM", "quantity": "remaining binding", "result": "100%"}
{"SMILES": "COc1ncccc1-c1cnn2ccc(N3CCN(C(=O)OC(C)C)CC3)nc12", "test": "binding, competition with immobilised ligand", "setting": "1 µM", "quantity": "remaining binding", "result": "86%"}
{"SMILES": "Cc1nn(C)cc1-c1nc2c(N3CCN(Cc4ccc(Cl)cc4)CC3)c(Cl)cnc2[nH]1", "test": "binding, competition with immobilised ligand", "setting": "1 µM", "quantity": "remaining binding", "result": "35%"}
{"SMILES": "N#CC1(c2ccccn2)CCN(Cc2cc(C(=O)O)c(=O)n3ccccc23)CC1", "test": "cell-free assay, competition with immobilised ligand", "setting": "1 µM", "quantity": "remaining binding", "result": "85%"}
{"SMILES": "Cn1cc(-c2cc(F)cc(N3CCn4c(cc5c4CCCC5)C3=O)c2CO)cc(Nc2ccc(N3CCN(C4COC4)CC3)cn2)c1=O", "test": "enzyme activity, inhibitor", "setting": "0.1 µM", "quantity": "inhibition", "result": "1%"}
{"SMILES": "COc1cc(Nc2ncc(F)c(Nc3ccc4c(n3)NC(=O)C(C)(C)O4)n2)cc(OC)c1OC", "test": "binding", "setting": "10 µM", "quantity": "inhibition", "result": "86%"}
